We go through 16 compounds from PMC11225362 (iScience, 2024).

In data set [1] the target is human constitutive 20S proteasome (Homo sapiens, UniProt P25787+P60900). Briefly: Fluorogenic small peptide assay with purified 20S proteasome. The class given is biochemical. Conditions: for EC200 (concentration at which degradation rate is enhanced 2-fold, 200%): equimolar mixture of Suc-LLVY-AMC, Z-LLE-AMC, Boc-LRR-AMC, mean ± SD, n = 3. Put shortly: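 Human constitutive 20S proteasome (0.5 nM) in 38 mM Tris, 100 mM NaCl, pH 7.8 was preincubated 20 min at 37°C with test compound (3.75–30 μM, or 9 points 0.16–30 μM) in DMSO (2% final). Suc-LLVY-, Z-LLE- and Boc-LRR-AMC were added at 6.67 μM final each. AMC release (380/460 nm) was read at 37°C for 1 h. Hydrolysis rate was expressed relative to vehicle, and EC200 was taken as the 2-fold-rate concentration.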

Data set [2] has as its system A53T α-synuclein in HEK-293T cells. Briefly: A53T α-synuclein levels in transfected HEK-293T cells. Conditions: for α-synuclein remaining: 0.75 μM, A53T α-synuclein; for A53T α-synuclein remaining: vs DMSO. The class given is cell-based.
Data set [3] deals with ubiquitin in HEK-293T cells. Briefly: Ubiquitin levels in unmodified HEK-293T cells. The class given is cell-based. Conditions: for levels of ubiquitin: 10 μM. Put shortly: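 Untransfected HEK-293T cells were treated with 10 μM test compound, DMSO vehicle, or 100 nM bortezomib. Ubiquitin levels were visualized and quantified by immunoblotting relative to vehicle.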
The target in data set [4] is T1, purified 20S proteasome (Homo sapiens, UniProt P25787+P60900). Description: Purified α-synuclein digestion with 20S proteasome. The class given is biochemical. Conditions: 10 nM 20S, 300 nM α-synuclein, 3.5 h, 37°C. An outline of the steps: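 Purified human 20S proteasome (10 nM final) in 50 mM HEPES, 5 mM DTT, pH 7.2 was preincubated 45 min at 37°C with test compound in DMSO or DMSO alone. Purified α-synuclein (300 nM final) was added, and digestion ran 3.5 h at 37°C. GAPDH (0.5 μM) served as loading control. Samples were boiled 15 min in SDS buffer and immunoblotted with anti-α-synuclein (1:1333).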

Data set [5] deals with T1, purified 20S proteasome. Briefly: Purified p25α digestion with 20S proteasome. The class given is biochemical. Conditions: 10 μM compound; 7.5 nM 20S, 500 nM p25α, 3 h. Put shortly: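 20S proteasome (7.5 nM final) in 120 mM NaCl, 50 mM Tris, 0.1% β-mercaptoethanol, pH 7.2 was exposed to 10 μM test compound or DMSO for 30 min at 37°C. Purified p25α was pretreated with 100 μM DTE for 30 min at room temperature, then added at 500 nM final for 3 h. GAPDH (0.5 μM) was the loading control. Samples were boiled in SDS buffer and immunoblotted.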

Another data set deals with p25α in HEK-293T cells. Description: p25α levels in transfected HEK-293T cells. The class given is cell-based. The settings on record: 10 μM, 16 h. An outline of the steps: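 HEK-293T cells were transiently transfected with TPPP/p25α and A53T α-synuclein plasmids, and protein was expressed for 48 h. Cells were then treated 16 h with 10 μM test compound, DMSO, or 30 nM bortezomib as control. p25α was quantified by immunoblot in triplicate.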

The next data set relates to p25α in PC12 cells. Description: p25α levels in PC12 cells. The class given is cell-based, rat. Conditions: 10 μM.
For data set [6], the system named is A53T α-synuclein in HEK-293T cells. Briefly: A53T α-synuclein levels in HEK-293T cells pre-treated with Bafilomycin A1. The class given is cell-based. The settings on record: 10 μM after 1 h pre-treatment with 500 nM Bafilomycin A1, HEK-293T. An outline of the steps: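 HEK-293T cells transiently expressing A53T α-synuclein (48 h expression) were pretreated with 500 nM bafilomycin A1 and exposed to 10 μM test compound. α-Synuclein levels were then determined by SDS-PAGE immunoblotting with anti-α-synuclein (1:1333).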

The test system of data set [7] is proteasome activity in PC12 cells. The class given is cell-based, rat. Conditions: 3 μM, 72 h; co-transfected PC12; untreated model 8%. Put shortly:
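PC12 cells (RPMI 1640 with 5% FBS and 10% horse serum) were strained and plated at 2,500 cells/well in 384-well plates. Cells were co-transfected with 0.5 μg A53T α-synuclein and 0.1 μg p25α plasmids for 24 h. They were then treated with 3 μM test compound or DMSO (0.03% final) for 72 h. Proteasome Glo reagent was added and luminescence recorded.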

The next data set concerns PC12 cells. The class given is cell-based, rat. Conditions: 3 μM, 72 h; co-transfected PC12; untreated model 25%.

Values joined by “and” are separate entries in the source; they are usually repeats but may differ in a detail not shown here. Equal values may be shown once. “Also recorded” adds a separate entry of the source.

As to “3-(2,3-dihydro-4H-benzo[b][1,4]oxazin-4-yl)-N,N-bis(4-fluorophenyl)propenamide [Compound 11]”, the “EC200 (concentration at which degradation rate is enhanced 2-fold, 200%)” value in [1] came to 9.0 µM.

As for `CC(C)C[C@H](NC(=O)[C@H](Cc1ccccc1)NC(=O)c1cnccn1)B(O)O` [BTZ, Bortezomib, reference compound], the “increase of A53T α-synuclein levels” value in data set [2] (30 nM, 16 h) was 148% and 135%. For the same compound, the “ubiquitin as compared to the vehicle” value in data set [3] (100 nM) came to 298%.

For `O=C(CCn1c2ccccc2c2ccccc21)N(c1ccc(F)cc1)c1ccc(F)cc1` [Compound 1, 3-(9H-carbazol-9-yl)-N,N-bis(4-fluorophenyl)propanamide], in data set [1], the “EC200 (concentration at which degradation rate is enhanced 2-fold, 200%)” value amounted to 1.6 µM. The α-synuclein remaining at purified 20S proteasome [4] (5 μM compound) was found to be 45%; at purified 20S proteasome [4] (15 μM compound) it was 28%; in data set [2] it was 55%. In addition, the “p25α remaining compared to DMSO treated samples” value on purified 20S proteasome [5] is 29%. The “decrease of A53T α-synuclein” value in data set [2] (1 μM, 16 h) worked out at 67%. For the same compound, the “A53T α-synuclein remaining” value in [2] (1 μM, 16 h) worked out at 64%; in data set [2] (15 μM, 16 h) it was 21%; in data set [6] it was 16%. Also, the “reduction of p25α” value in the data set on p25α in HEK-293T cells was found to be 45%. The compound also gave a p25α remaining in the data set with p25α in PC12 cells of 40%. Besides, the levels of ubiquitin entry in data set [3] was “didn’t impact the levels of ubiquitin significantly”. Besides, the proteasome activity remaining in data set [7] is listed as 29%.

Regarding `O=C(Cn1c2ccccc2c2ccccc21)N(c1ccc(F)cc1)c1ccc(F)cc1` [Compound 2, 2-(9H-carbazol-9-yl)-N,N-bis(4-fluorophenyl)acetamide], in data set [1], the “EC200 (concentration at which degradation rate is enhanced 2-fold, 200%)” value was found to be 3.8 µM.

On to `O=C(CCn1c2ccccc2c2ccc(Cl)cc21)N(c1ccc(F)cc1)c1ccc(F)cc1` [Compound 3, 3-(2-chloro-9H-carbazol-9-yl)-N,N-bis(4-fluorophenyl)propanamide], for which the “EC200 (concentration at which degradation rate is enhanced 2-fold, 200%)” value in [1] worked out at 0.9 µM. This compound also came in with a α-synuclein remaining at purified 20S proteasome [4] (15 μM compound) of 33%.

With `O=C(CCn1c2ccccc2c2ccncc21)N(c1ccc(F)cc1)c1ccc(F)cc1` [Compound 5, N,N-bis(4-fluorophenyl)-3-(9H-pyrido[3,4-b]indol-9-yl)propanamide], in data set [1], the “EC200 (concentration at which degradation rate is enhanced 2-fold, 200%)” value amounted to 3.8 µM.

With `O=C(Cn1c2ccccc2c2ccncc21)N(c1ccc(F)cc1)c1ccc(F)cc1` [Compound 6, N,N-bis(4-fluorophenyl)-2-(9H-pyrido[3,4-b]indol-9-yl)acetamide], in [1], the “EC200 (concentration at which degradation rate is enhanced 2-fold, 200%)” value was 2.0 µM.

For `O=C(CCn1ccc2ccccc21)N(c1ccc(F)cc1)c1ccc(F)cc1` [Compound 7, N,N-bis(4-fluorophenyl)-3-(1H-indol-1-yl)propanamide], in data set [1], the “EC200 (concentration at which degradation rate is enhanced 2-fold, 200%)” value is 7.5 µM.

With `O=C(Cn1ccc2ccccc21)N(c1ccc(F)cc1)c1ccc(F)cc1` [Compound 8, N,N-bis(4-fluorophenyl)-2-(1H-indol-1-yl)acetamide], in data set [1], the “EC200 (concentration at which degradation rate is enhanced 2-fold, 200%)” value amounted to 7.5 µM.

Consider `O=C(Cn1ccc2ccc(Cl)cc21)N(c1ccc(F)cc1)c1ccc(F)cc1` [Compound 10, 2-(6-chloro-1H-indol-1-yl)-N,N-bis(4-fluorophenyl)acetamide], for which the “EC200 (concentration at which degradation rate is enhanced 2-fold, 200%)” value in data set [1] came out at 1.6 µM.

For `O=C(CN1CCOc2ccccc21)N(c1ccc(F)cc1)c1ccc(F)cc1` [Compound 12, 2-(2,3-dihydro-4H-benzo[b][1,4]oxazin-4-yl)-N,N-bis(4-fluorophenyl)acetamide], in data set [1], the “EC200 (concentration at which degradation rate is enhanced 2-fold, 200%)” value came to 8.0 µM.

Turning to `O=C(CCn1c(=O)oc2ccccc21)N(c1ccc(F)cc1)c1ccc(F)cc1` [Compound 13, N,N-bis(4-fluorophenyl)-3-(2-oxobenzo[d]oxazol-3(2H)-yl)propanamide], the “EC200 (concentration at which degradation rate is enhanced 2-fold, 200%)” value in data set [1] came to 1.3 µM.

Regarding `O=C(Cn1c(=O)oc2ccccc21)N(c1ccc(F)cc1)c1ccc(F)cc1` [Compound 14, N,N-bis(4-fluorophenyl)-2-(2-oxobenzo[d]oxazol-3(2H)-yl)acetamide], the “20S proteasome activation (in words)” value in data set [1] (fluorogenic peptide assay) is reported as “abrogated all 20S proteasome activity”. Further, in data set [2] (15 μM, 16 h), the “A53T α-synuclein remaining” value is “no significant effect on degradation; also recorded: no impact on the levels of A53T α-synuclein”.

For `CN(C)CCC(=O)N(c1ccc(F)cc1)c1ccc(F)cc1` [Compound 19, 3-(dimethylamino)-N,N-bis(4-fluorophenyl)propanamide], on purified 20S proteasome [5], the “p25α remaining compared to DMSO treated samples” value is on record as “didn’t show significant impact on the rate of p25α degradation”. Moreover, the “reduction of p25α” value in the data set on p25α in HEK-293T cells is “didn’t impact the levels of p25α”. For the same compound, the levels of ubiquitin result in [3] was “didn’t impact the levels of ubiquitin significantly”.

`CCOC(=O)[C@]1(c2ccccc2)N=C(c2ccc(OC)cc2)N(Cc2ccccc2)[C@@H]1c1ccc(NCc2ccccc2)cc1` [TCH-165, reference compound]: the values for the α-synuclein remaining at purified 20S proteasome [4] (5 μM compound) and on purified 20S proteasome [4] (15 μM compound) were 60% and 40%, respectively. Further, the “A53T α-synuclein remaining” value in data set [2] (10 μM, 16 h) is 52% and 40%.

For “N,N-bis(4-fluorophenyl)-2-(2-methyl-9H-carbazol-9-yl)acetamide [Compound 4]”, the “EC200 (concentration at which degradation rate is enhanced 2-fold, 200%)” value in data set [1] turned out to be 1.2 µM. The α-synuclein remaining is reported as 58% on purified 20S proteasome [4] (5 μM compound), 33% at purified 20S proteasome [4] (15 μM compound) and 72% in [2]. The “p25α remaining compared to DMSO treated samples” value on purified 20S proteasome [5] is on record as 28%. The “A53T α-synuclein remaining” value in [2] (5 μM, 16 h) stood at 30%; in [2] (10 μM, 16 h), 14%; in data set [2] (15 μM, 16 h) it was 11%; in data set [6], 28%. In the data set on p25α in HEK-293T cells, the “reduction of p25α” value is listed as “non-significant”. Also, in the data set with p25α in PC12 cells, the p25α remaining is given as 67%. The levels of ubiquitin result in [3] is “didn’t impact the levels of ubiquitin significantly”. This compound also showed a cell viability in the data set on PC12 cells of 75%. Also, the proteasome activity remaining in [7] is 34%.
